Among the data in ChEMBL document CHEMBL1138673, “Bulky nonproteinogenic amino acids permit the design of very small and effective cationic antibacterial peptides” (2004) are MIC values, retold here.

Converted amounts (≈) assume the structure as drawn. Square brackets hold non-standard residues; d marks the D form. Peptide text beside a SMILES is read from it. * marks the point of attachment. Phe(4-tBu) = CC(C)(C)c1ccc(C[C@H](N)C(=O)O)cc1; Bip = N[C@@H](Cc1ccc(-c2ccccc2)cc1)C(=O)O; tBuAla = CC(C)(C)C[C@H](N)C(=O)O; Cha = N[C@@H](CC1CCCCC1)C(=O)O; Tle = CC(C)(C)[C@H](N)C(=O)O; NHBn = c1ccc(CN*)cc1; OBn = c1ccc(CO*)cc1

One experiment has as its system Staphylococcus aureus. The experiment can be described thus: Minimum inhibitory concentration against Staphylococcus aureus. It counts as functional. In outline: (§1)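 E. coli ATCC 25922 or S. aureus ATCC 25923 grown to exponential phase in 2% Bacto Peptone water. Standard broth microdilution, inoculum 2 × 10^6 cfu/mL, in 1% Bacto Peptone water, overnight incubation at 37 °C. MIC read after incubation. Each peptide run in parallel from at least three independent dilutions, with gentamicin as internal standard.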
In the case of `NC(N)=NCCC[C@H](NC(=O)[C@@H](N)Cc1ccc(-c2ccccc2)cc1)C(=O)OCc1ccc(-c2ccccc2)cc1`, the MIC came out at 5 µg/mL (≈ 8.87 µM).

Molecule `CC(C)NC(=O)[C@H](CCCN=C(N)N)NC(=O)[C@@H](N)Cc1c(C(C)(C)C)[nH]c2c(C(C)(C)C)cc(C(C)(C)C)cc12` came in with an MIC of 7.5 µg/mL (≈ 13.2 µM).

`C[C@H](N)C(=O)N[C@@H](CCCN=C(N)N)C(=O)OCc1ccc(-c2ccccc2)cc1` registered an MIC of 100 µg/mL (≈ 243 µM).

`NCCCC[C@H](N)CN[C@@H](Cc1c[nH]c2ccccc12)C(=O)OCc1ccccc1` showed an MIC of 150 µg/mL (≈ 367 µM).

The molecule `NC(N)=NCCC[C@H](NC(=O)[C@@H](N)Cc1ccccc1)C(=O)OCc1ccc(-c2ccccc2)cc1` yielded an MIC of 12.5 µg/mL (≈ 25.6 µM).

`CC(C)(C)c1cc(C(C)(C)C)c2[nH]c(C(C)(C)C)c(C[C@H](N)C(=O)N[C@@H](CCCNC(=N)N)C(=O)NCc3ccccc3)c2c1` had an MIC of 2.5 µg/mL (≈ 4.05 µM).

`CC(C)(C)c1cc(C(C)(C)C)c2[nH]c(C(C)(C)C)c(C[C@H](N)C(=O)N[C@@H](CCCNC(=N)N)C(N)=O)c2c1`: the MIC amounted to 15 µg/mL (≈ 28.4 µM).

Molecule `COC(=O)[C@H](CCCNC(=N)N)NC(=O)[C@@H](N)Cc1c(C(C)(C)C)[nH]c2c(C(C)(C)C)cc(C(C)(C)C)cc12` yielded an MIC of 5 µg/mL (≈ 9.21 µM).

In the case of `NC(N)=NCCC[C@H](NC(=O)[C@@H](N)Cc1c2ccccc2cc2ccccc12)C(=O)NCc1ccccc1`, inhibition of growth (MIC) required 20 µg/mL (≈ 39.2 µM).

On to `NCCCC[C@H](N)C(=O)N[C@@H](Cc1c[nH]c2ccccc12)C(=O)OCc1ccccc1` (H-Lys-Trp-OBn), for which the MIC was 75 µg/mL (≈ 178 µM).

Take `NCCCC[C@H](N)C(=O)N[C@H](Cc1c[nH]c2ccccc12)C(=O)OCc1ccccc1` (H-Lys-[dW]-OBn): it took 50 µg/mL (≈ 118 µM) to inhibit growth (MIC).

With `NC(N)=NCCC[C@H](NC(=O)[C@@H](N)Cc1c[nH]c2ccccc12)C(=O)NCc1ccccc1` (H-Trp-Arg-NHBn), the MIC is 100 µg/mL (≈ 222 µM).

Turning to `NC(N)=NCCC[C@H](NC(=O)[C@@H](N)Cc1ccc(-c2ccccc2)cc1)C(=O)NCc1ccccc1` (H-[Bip]-Arg-NHBn), the minimal inhibitory concentration (MIC) worked out at 15 µg/mL (≈ 30.8 µM).

Take `NC(N)=NCCC[C@H](NC(=O)[C@@H](N)Cc1ccc(-c2ccccc2)cc1)C(=O)OCc1ccccc1` (H-[Bip]-Arg-OBn): the MIC worked out at 5 µg/mL (≈ 10.3 µM).

`COC(=O)[C@H](CCCN=C(N)N)NC(=O)[C@@H](N)Cc1ccc(-c2ccccc2)cc1` (H-[Bip]-Arg-OMe) had an MIC of 150 µg/mL (≈ 365 µM).

Molecule `NC(N)=NCCC[C@H](NC(=O)[C@@H](N)CC1CCCCC1)C(=O)OCc1ccccc1` (H-[Cha]-Arg-OBn) had an MIC of 100 µg/mL (≈ 239 µM).

The molecule `CC(C)(C)c1ccc(C[C@H](N)C(=O)N[C@@H](CCCN=C(N)N)C(=O)OCc2ccccc2)cc1` (H-[Phe(4-tBu)]-Arg-OBn) had a minimal inhibitory concentration (MIC) of 25 µg/mL (≈ 53.5 µM).

Molecule `COC(=O)[C@H](CCCN=C(N)N)NC(=O)[C@@H](N)Cc1ccc(C(C)(C)C)cc1` (H-[Phe(4-tBu)]-Arg-OMe) returned an MIC of over 300 µg/mL.

For `CC(C)(C)[C@H](N)C(=O)N[C@@H](CCCN=C(N)N)C(=O)OCc1ccccc1` (H-[Tle]-Arg-OBn), the MIC was over 300 µg/mL.

Molecule `CC(C)(C)C[C@H](N)C(=O)N[C@@H](CCCN=C(N)N)C(=O)OCc1ccccc1` (H-[tBuAla]-Arg-OBn) returned an MIC of over 300 µg/mL.

For the next experiment, the system named is Escherichia coli. The experiment can be described thus: Minimum inhibitory concentration against Escherichia coli. It counts as functional. The method in brief:
as §1
`NC(N)=NCCC[C@H](NC(=O)[C@@H](N)Cc1ccc(-c2ccccc2)cc1)C(=O)OCc1ccc(-c2ccccc2)cc1` registered an MIC of 50 µg/mL (≈ 88.7 µM).

`CC(C)NC(=O)[C@H](CCCN=C(N)N)NC(=O)[C@@H](N)Cc1c(C(C)(C)C)[nH]c2c(C(C)(C)C)cc(C(C)(C)C)cc12`: the MIC was found to be 50 µg/mL (≈ 87.7 µM).

In turn, `C[C@H](N)C(=O)N[C@@H](CCCN=C(N)N)C(=O)OCc1ccc(-c2ccccc2)cc1` gave an MIC of 300 µg/mL (≈ 729 µM).

In turn, `NCCCC[C@H](N)CN[C@@H](Cc1c[nH]c2ccccc12)C(=O)OCc1ccccc1` came in with an MIC of over 300 µg/mL.

Turning to `NC(N)=NCCC[C@H](NC(=O)[C@@H](N)Cc1ccccc1)C(=O)OCc1ccc(-c2ccccc2)cc1`, inhibition of growth (MIC) required 100 µg/mL (≈ 205 µM).

`CC(C)(C)c1cc(C(C)(C)C)c2[nH]c(C(C)(C)C)c(C[C@H](N)C(=O)N[C@@H](CCCNC(=N)N)C(=O)NCc3ccccc3)c2c1` displayed an MIC of 10 µg/mL (≈ 16.2 µM).

The molecule `CC(C)(C)c1cc(C(C)(C)C)c2[nH]c(C(C)(C)C)c(C[C@H](N)C(=O)N[C@@H](CCCNC(=N)N)C(N)=O)c2c1` had an MIC of over 150 µg/mL.

The molecule `COC(=O)[C@H](CCCNC(=N)N)NC(=O)[C@@H](N)Cc1c(C(C)(C)C)[nH]c2c(C(C)(C)C)cc(C(C)(C)C)cc12` displayed an MIC of 30 µg/mL (≈ 55.3 µM).

In turn, `NC(N)=NCCC[C@H](NC(=O)[C@@H](N)Cc1c2ccccc2cc2ccccc12)C(=O)NCc1ccccc1` gave an MIC of 150 µg/mL (≈ 294 µM).

`NCCCC[C@H](N)C(=O)N[C@@H](Cc1c[nH]c2ccccc12)C(=O)OCc1ccccc1` (H-Lys-Trp-OBn) returned an MIC of over 200 µg/mL.

`NCCCC[C@H](N)C(=O)N[C@H](Cc1c[nH]c2ccccc12)C(=O)OCc1ccccc1` (H-Lys-[dW]-OBn) came in with a minimum inhibitory concentration (MIC) of over 200 µg/mL.

Turning to `NC(N)=NCCC[C@H](NC(=O)[C@@H](N)Cc1c[nH]c2ccccc12)C(=O)NCc1ccccc1` (H-Trp-Arg-NHBn), the MIC is over 300 µg/mL.

Molecule `NC(N)=NCCC[C@H](NC(=O)[C@@H](N)Cc1ccc(-c2ccccc2)cc1)C(=O)NCc1ccccc1` (H-[Bip]-Arg-NHBn) gave an MIC of over 50 µg/mL.

For `NC(N)=NCCC[C@H](NC(=O)[C@@H](N)Cc1ccc(-c2ccccc2)cc1)C(=O)OCc1ccccc1` (H-[Bip]-Arg-OBn), the MIC is 150 µg/mL (≈ 308 µM).

For `COC(=O)[C@H](CCCN=C(N)N)NC(=O)[C@@H](N)Cc1ccc(-c2ccccc2)cc1` (H-[Bip]-Arg-OMe), the minimum inhibitory concentration (MIC) was over 300 µg/mL.

For the molecule `NC(N)=NCCC[C@H](NC(=O)[C@@H](N)CC1CCCCC1)C(=O)OCc1ccccc1` (H-[Cha]-Arg-OBn), the MIC is over 300 µg/mL.

In turn, `CC(C)(C)c1ccc(C[C@H](N)C(=O)N[C@@H](CCCN=C(N)N)C(=O)OCc2ccccc2)cc1` (H-[Phe(4-tBu)]-Arg-OBn) gave an MIC of 200 µg/mL (≈ 428 µM).

Turning to `COC(=O)[C@H](CCCN=C(N)N)NC(=O)[C@@H](N)Cc1ccc(C(C)(C)C)cc1` (H-[Phe(4-tBu)]-Arg-OMe), the MIC is over 300 µg/mL.

With `CC(C)(C)[C@H](N)C(=O)N[C@@H](CCCN=C(N)N)C(=O)OCc1ccccc1` (H-[Tle]-Arg-OBn), the MIC is over 300 µg/mL.

The molecule `CC(C)(C)C[C@H](N)C(=O)N[C@@H](CCCN=C(N)N)C(=O)OCc1ccccc1` (H-[tBuAla]-Arg-OBn) yielded an MIC of over 300 µg/mL.
